Data set [1] has as its system BT-474. Briefly: Toxicity against human BT474 cells at =<40 uM incubated for 72 hrs by resazurin dye reduction assay. The class given is cell-based. The conditions noted are these: bt-474, 72 h. An outline of the steps: (§1)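 Adherent cancer cells seeded according to growth rate, compound exposure 72 h at 37 °C, 5% CO2, highest concentration 40 μM. Resazurin at 600 μM final, 4 h, fluorescence 530/595 nm. % growth inhibition scaled between >10% DMSO or 20 μM puromycin (100%) and 0.4% DMSO (0%). Triplicate. IC50 by variable-slope nonlinear regression on log dose.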
(Resazurin is reduced to fluorescent resorufin, in cell work by metabolically active cells.)

Data set [2] concerns Plasmodium falciparum. In words: Antimalarial activity against chloroquine-sensitive Plasmodium falciparum 3D7 assessed as reduction in parasite replication at 40 uM incubated for 72 hrs.
The subject of data set [3] is BXPC-3. Briefly: Toxicity against human BxPC3 cells at =<40 uM incubated for 72 hrs by resazurin dye reduction assay. The class given is cell-based. The conditions noted are these: bxpc-3, 72 h. The gist of the method:
as §1

In data set [4] the test system is Trypanosoma brucei brucei. Briefly: Antitrypanosomal activity against Trypanosoma brucei brucei up to 40 uM incubated for 48 hrs by Alamar Blue assay. In kind it is functional, organism-based. An outline of the steps: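 T. b. brucei at 2000 cells/mL in HMI-9 with 10% FCS and penicillin/streptomycin, preincubated 24 h. Compound in DMSO prediluted 1:20 in supplemented DMEM, tested up to 40 μM, 48 h at 37 °C, 5% CO2. Alamar Blue added, 2 h under the same conditions then 22 h RT. Fluorescence ex 535/em 590 nm.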

Data set [5] has as its system PANC-1. In words: Toxicity against human PANC1 cells at =<40 uM incubated for 72 hrs by resazurin dye reduction assay. The settings on record: panc-1, 72 h. In kind it is cell-based. The gist of the method:
as §1

The next data set has as its system HEK293. Briefly: Toxicity against human HEK293 cells at =<40 uM incubated for 72 hrs by resazurin dye reduction assay. The conditions noted are these: hek293, 72 h. In kind it is cell-based. The gist of the method:
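HEK293 adherent cells, compound exposure 72 h at 37 °C, 5% CO2, highest concentration 40 μM. Supernatant replaced with 10% Presto Blue in DMEM plus 2 mM glutamax, 3 h, fluorescence 530/595 nm. % inhibition scaled between >10% DMSO or 20 μM puromycin (100%) and 0.4% DMSO (0%). Triplicate. IC50 by variable-slope nonlinear regression.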

Data set [6] concerns Plasmodium falciparum. Briefly: Antimalarial activity against chloroquine-resistant Plasmodium falciparum Dd2 assessed as reduction in parasite replication at 40 uM incubated for 72 hrs.
The nature of data set [7]: Toxicity against human MDA-M cells at =<40 uM incubated for 72 hrs by resazurin dye reduction assay. In kind it is cell-based. An outline of the steps:
as §1

For another data set, the system named is MCF-10A. Briefly: Toxicity against human MCF10A cells at =<40 uM incubated for 72 hrs by resazurin dye reduction assay. In kind it is cell-based. An outline of the steps:
as §1

The nature of data set [8]: Toxicity against human SU8686 cells at =<40 uM incubated for 72 hrs by resazurin dye reduction assay. In kind it is cell-based. The settings on record: su.86.86, 72 h. An outline of the steps: as §1
Data set [9] deals with Plasmodium falciparum. Briefly: Antimalarial activity against chloroquine-sensitive Plasmodium falciparum 3D7 assessed as reduction in parasite replication incubated for 72 hrs. The settings on record: 3D7, 72 h.
A short description of data set [10]: Growth inhibition of human MCF10A cells at 20 uM incubated for 72 hrs by resazurin dye reduction assay. The class given is cell-based, MCF-10A. The settings on record: read-out: GI.
Data set [11] relates to BXPC-3. Briefly: Growth inhibition of human BxPC3 cells at 20 uM incubated for 72 hrs by resazurin dye reduction assay. The settings on record: BXPC-3, 72 h, read-out: GI. In kind it is functional.
The subject of data set [12] is BT-474. In words: Growth inhibition of human BT474 cells at 20 uM incubated for 72 hrs by resazurin dye reduction assay. The settings on record: BT-474, 72 h, read-out: GI. In kind it is functional.
The nature of data set [13]: Growth inhibition of human HEK293 cells at 20 uM incubated for 72 hrs by resazurin dye reduction assay. The class given is cell-based. The settings on record: read-out: GI.
Data set [14] can be described thus: Growth inhibition of human SU8686 cells at 20 uM incubated for 72 hrs by resazurin dye reduction assay. The conditions noted are these: SU.86.86, 72 h, read-out: GI. In kind it is functional.
Data set [15] relates to PANC-1. In words: Growth inhibition of human PANC1 cells at 20 uM incubated for 72 hrs by resazurin dye reduction assay. The settings on record: PANC-1, 72 h, read-out: GI. The class given is functional.
Data set [16] is described as follows: Growth inhibition of human MDA-M cells at 20 uM incubated for 72 hrs by resazurin dye reduction assay. In kind it is functional. The settings on record: read-out: GI.
The nature of data set [17]: Selectivity index, ratio of cytotoxicity against human PANC1 cells to IC50 for chloroquine-sensitive Plasmodium falciparum 3D7. The conditions noted are these: read-out: Selectivity Index. In kind it is toxicity, cell-based, PANC-1.
Data set [18] can be described thus: Selectivity index, ratio of cytotoxicity against human BxPC3 cells to IC50 for chloroquine-sensitive Plasmodium falciparum 3D7. The class given is toxicity, cell-based, BXPC-3. The settings on record: read-out: Selectivity Index.
A short description of data set [19]: Selectivity index, ratio of cytotoxicity against human MCF10A cells to IC50 for chloroquine-sensitive Plasmodium falciparum 3D7. The class given is toxicity, cell-based, MCF-10A. The settings on record: read-out: Selectivity Index.
The nature of data set [20]: Selectivity index, ratio of cytotoxicity against human SU8686 cells to IC50 for chloroquine-sensitive Plasmodium falciparum 3D7. The conditions noted are these: read-out: Selectivity Index. The class given is toxicity, cell-based.
Data set [21] in a line: Selectivity index, ratio of cytotoxicity against human BT474 cells to IC50 for chloroquine-sensitive Plasmodium falciparum 3D7. In kind it is toxicity, cell-based, BT-474. The conditions noted are these: read-out: Selectivity Index.
Data set [22] relates to Plasmodium falciparum. Briefly: Antimalarial activity against chloroquine-resistant Plasmodium falciparum Dd2 assessed as reduction in parasite replication incubated for 72 hrs. The settings on record: Dd2, 72 h.
Data set [23] in a line: Selectivity index, ratio of cytotoxicity against human HEK293 cells to IC50 for chloroquine-sensitive Plasmodium falciparum 3D7. The settings on record: read-out: Selectivity Index. The class given is toxicity, cell-based.
Data set [24] in a line: Selectivity index, ratio of cytotoxicity against human MDA-M cells to IC50 for chloroquine-sensitive Plasmodium falciparum 3D7. The class given is toxicity, cell-based. The conditions noted are these: read-out: Selectivity Index.

SMILES strings stand for the structures. Calls of active or inactive are those of the source. The rule behind the calls is not given here.

This note sets out measurements from ChEMBL document CHEMBL2086333, “Albopunctatone, an antiplasmodial anthrone-anthraquinone from the Australian ascidian Didemnum albopunctatum” (J Nat Prod, 2012).

In the case of `O=C1c2cccc(O)c2C(=O)c2c(O)cccc21` [DANTHRON], the Activity entry (in the data set with BT-474 [1]; in the data set with BXPC-3 [3]; with PANC-1 [5]; with HEK293; in [7]; with MCF-10A) was “Non-toxic” in each case. Moreover, in [8], the Activity result is “Non-toxic”. Moreover, the outcome (with Plasmodium falciparum [2]; in data set [4]; with Plasmodium falciparum [6]) was inactive.
Take `C[C@@H]1CC[C@H]2[C@@H](C)C(=O)O[C@@H]3O[C@@]4(C)CC[C@@H]1[C@]32OO4` [ARTEMISININ]: in the data set on Plasmodium falciparum [9], the 50% inhibitory concentration (IC50) (in general, the concentration needed to halve the response being measured) came to 7.2 nM.
As to `COc1ccc(C[C@H](N)C(=O)N[C@H]2[C@@H](O)[C@H](n3cnc4c(N(C)C)ncnc43)O[C@@H]2CO)cc1` [PUROMYCIN], the inhibition at 72 h, 20 µM in [10] and in data set [13] was 100% each time. The inhibition of growth at 20 µM (in the data set on BXPC-3 [11]; with BT-474 [12]; in data set [14]; in the data set on PANC-1 [15]; in [16]) was 100% throughout. Further, the IC50 with Plasmodium falciparum [9] worked out at 89 nM.
In the case of `O=C1c2cccc(O)c2C(=O)c2c1ccc(C1(O)c3cccc(O)c3C(=O)c3c(O)cccc31)c2O` [ALBOPUNCTATONE], the Activity entry (in the data set with BT-474 [1]; with BXPC-3 [3]; with PANC-1 [5]; in the data set with HEK293; in data set [7]; in the data set with MCF-10A) was “Non-toxic” each time. Besides, the Activity entry in [8] is reported as “Non-toxic”. In addition, the selectivity ratio in data set [17], in data set [18], in [19], in [20], in data set [21] and in [23] was greater than 9.1 each time. Moreover, the selectivity ratio in [24] is greater than 9.1. Besides, in data set [4], the outcome was inactive. The figures for the IC50 with Plasmodium falciparum [22] and in the data set on Plasmodium falciparum [9] were 5.3 µM and 4400 nM, respectively.
